Publication PMC7042484 (Redox Biology, 2020)

Assays:
[1] = target: xanthine oxidase (Bos taurus, UniProt P80457); experiment: Xanthine Oxidase assay; format: biochemical; conditions: 100 μM compound, hypoxanthine, Amplex Red/peroxidase
Procedure, shortened: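 Compound (100 μM) with xanthine oxidase, 100 μM Amplex Red, 0.4 U/mL horseradish peroxidase and 0.2 mM hypoxanthine. 15 min at 37 °C; H2O2-derived resorufin read by fluorescence, ex 530/em 590 nm.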

[2] = target: T1, bacterial NOX5 (Cylindrospermum stagnale, UniProt K9WT99); experiment: Initial evaluation on NOX5 membrane preparations; format: biochemical; conditions: for inhibition of NOX5 (in words): 100 μM compound, membranes
T1 sequence (K9WT99 1-693): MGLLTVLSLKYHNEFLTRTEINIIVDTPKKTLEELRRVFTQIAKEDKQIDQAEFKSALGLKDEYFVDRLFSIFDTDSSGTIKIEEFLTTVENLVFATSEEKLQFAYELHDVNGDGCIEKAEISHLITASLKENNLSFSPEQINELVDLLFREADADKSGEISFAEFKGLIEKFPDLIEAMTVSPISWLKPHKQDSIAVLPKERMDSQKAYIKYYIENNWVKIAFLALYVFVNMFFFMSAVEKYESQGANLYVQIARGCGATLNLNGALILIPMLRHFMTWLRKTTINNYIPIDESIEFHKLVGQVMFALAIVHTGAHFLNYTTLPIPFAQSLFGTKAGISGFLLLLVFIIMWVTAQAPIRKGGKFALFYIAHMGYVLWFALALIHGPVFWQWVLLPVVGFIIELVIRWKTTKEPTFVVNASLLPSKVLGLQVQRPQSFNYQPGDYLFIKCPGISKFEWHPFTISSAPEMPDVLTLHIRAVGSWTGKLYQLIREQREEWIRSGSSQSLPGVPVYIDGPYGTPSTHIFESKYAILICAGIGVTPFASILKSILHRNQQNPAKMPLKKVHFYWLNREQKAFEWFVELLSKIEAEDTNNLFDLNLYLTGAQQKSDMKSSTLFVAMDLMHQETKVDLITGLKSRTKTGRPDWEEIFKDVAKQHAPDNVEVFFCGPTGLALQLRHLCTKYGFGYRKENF

[3] = Amplex Red/peroxidase assay in the absence of a NOX enzyme; conditions: 100 μM compound, no NOX enzyme, NADPH present
Procedure, shortened: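 Compound (100 μM) added to the Amplex Red/horseradish peroxidase H2O2 read-out with NADPH present but no NOX membranes, to probe reagent interference. Resorufin fluorescence read on a plate reader.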

[4] = MCLA auto-oxidation assay; conditions: 100 μM compound
[5] = target: T2, human NOX2 (Homo sapiens, UniProt P04839); experiment: MCLA assay on NOX2 membranes; format: biochemical; conditions: 100 μM compound
T2 sequence (P04839 2-570 limits assumed): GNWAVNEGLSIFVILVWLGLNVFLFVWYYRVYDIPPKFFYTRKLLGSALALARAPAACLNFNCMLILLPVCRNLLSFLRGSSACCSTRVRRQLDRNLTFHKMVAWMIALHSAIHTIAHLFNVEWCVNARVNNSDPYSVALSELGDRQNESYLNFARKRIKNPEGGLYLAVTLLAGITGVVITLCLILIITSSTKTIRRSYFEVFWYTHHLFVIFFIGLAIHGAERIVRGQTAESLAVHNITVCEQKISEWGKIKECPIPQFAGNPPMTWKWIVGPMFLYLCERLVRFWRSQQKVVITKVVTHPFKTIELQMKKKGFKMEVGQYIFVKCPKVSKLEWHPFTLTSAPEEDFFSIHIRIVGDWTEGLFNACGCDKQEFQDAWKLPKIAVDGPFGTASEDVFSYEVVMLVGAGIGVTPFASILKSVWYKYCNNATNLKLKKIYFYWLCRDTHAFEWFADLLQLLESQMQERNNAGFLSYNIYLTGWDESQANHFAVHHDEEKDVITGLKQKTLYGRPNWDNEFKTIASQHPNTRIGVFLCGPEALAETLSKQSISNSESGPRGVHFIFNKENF
T2 sequence (P13498 2-195 partner limits assumed): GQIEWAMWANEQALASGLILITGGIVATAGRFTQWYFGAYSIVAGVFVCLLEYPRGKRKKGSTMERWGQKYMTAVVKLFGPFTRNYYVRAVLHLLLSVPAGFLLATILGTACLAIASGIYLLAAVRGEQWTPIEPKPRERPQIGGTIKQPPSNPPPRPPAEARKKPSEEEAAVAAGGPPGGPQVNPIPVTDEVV

[6] = target: T3, human NOX4 (Homo sapiens, UniProt Q9NPH5); experiment: Initial evaluation on NOX4 membrane preparations; format: biochemical; conditions: for inhibition of NOX4 (in words): 100 μM compound, membranes
T3 sequence (Q9NPH5 1-578): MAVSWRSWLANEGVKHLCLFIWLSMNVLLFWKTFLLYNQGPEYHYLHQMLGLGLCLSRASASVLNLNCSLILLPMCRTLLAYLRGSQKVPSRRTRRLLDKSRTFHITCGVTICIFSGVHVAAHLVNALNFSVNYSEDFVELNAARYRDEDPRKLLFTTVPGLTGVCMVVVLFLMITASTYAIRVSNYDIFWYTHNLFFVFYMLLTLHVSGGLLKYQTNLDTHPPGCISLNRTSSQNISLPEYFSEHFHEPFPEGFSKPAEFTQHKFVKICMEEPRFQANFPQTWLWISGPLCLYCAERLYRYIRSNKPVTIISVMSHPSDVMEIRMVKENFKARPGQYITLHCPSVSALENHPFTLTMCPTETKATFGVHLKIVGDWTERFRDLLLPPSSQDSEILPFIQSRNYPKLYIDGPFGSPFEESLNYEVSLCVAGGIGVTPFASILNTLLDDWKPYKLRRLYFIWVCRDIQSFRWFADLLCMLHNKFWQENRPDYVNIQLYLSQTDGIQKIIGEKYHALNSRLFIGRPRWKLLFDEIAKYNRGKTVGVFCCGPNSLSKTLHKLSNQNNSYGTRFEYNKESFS
T3 sequence (P13498 2-195 partner limits assumed): T2 sequence (P13498 2-195 partner limits assumed)
Procedure, shortened: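 NOX4-p22 membranes from transfected HEK293 EBNA-1 cells, compound 100 μM, 10 min preincubation at 4 °C in PBS. Amplex Red: 100 μg membranes, 12.5 μM Amplex Red, 0.02 U/ml HRP, 40 μM FAD, started with 40 μM NADPH, ex 572/em 583 nm. CBA: 50 μg membranes, 20 μM FAD, then 200 μM coumarin boronic acid and 50 μM NADPH, ex 320/em 430 nm.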

[7] = target: T1, bacterial NOX5; experiment: MCLA assay on NOX5 membranes; format: biochemical; conditions: 100 μM compound, MCLA assay
Procedure, shortened: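 E. coli membranes carrying FLAG-(His)8-SUMO-tagged C. stagnale NOX5, 12 μg, in PBS with 1 mM CaCl2, 0.5 μM FAD and 1 μM MCLA. Compound (100 μM single point, or concentration series) 10 min at 25 °C. Started with 200 μM NADPH; chemiluminescence read. Membranes lacking NOX5 set noise level. IC50 by sigmoidal fit, % of untreated control.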

[8] = target: T2, human NOX2; experiment: Initial evaluation on NOX2 membrane preparations; format: biochemical; conditions: for inhibition of NOX2 (in words): 100 μM compound, membranes
[9] = tested on: wild-type NOX5 dehydrogenase domain; experiment: Thermal shift analysis on purified NOX5 dehydrogenase domain; format: binding, Cylindrospermum stagnale; conditions: inflection temperature Ti, 35–95 °C
Procedure, shortened: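 Wild-type purified NOX5 dehydrogenase domain, with or without ligand, heated from 35 °C to 95 °C over 3 min on a Tycho system; inflection temperature (Ti) determined.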

[10] = NADH-PMS superoxide-scavenging assay; conditions: 100 μM compound, PMS-NADH/nitroblue tetrazolium
Procedure, shortened: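 Non-enzymatic superoxide generation in 16 mM Tris-HCl pH 8.0 with 80 μM nitroblue tetrazolium and 70 μM NADH plus compound (100 μM). Started with 5 μM phenazine methosulfate; 5 min at 25 °C; A560. SOD as positive control; lower absorbance than the negative control scored as scavenging.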

[11] = tested on: NOXs; experiment: Initial evaluation of NOX inhibitors, isoform not specified; format: biochemical; conditions: 100 μM compound
[12] = target: T4, wild-type dehydrogenase domain of bacterial NOX5 (Cylindrospermum stagnale, UniProt K9WT99); experiment: NADPH-depletion assay on purified wild-type NOX5 dehydrogenase domain; format: biochemical
T4 sequence (K9WT99 413-693): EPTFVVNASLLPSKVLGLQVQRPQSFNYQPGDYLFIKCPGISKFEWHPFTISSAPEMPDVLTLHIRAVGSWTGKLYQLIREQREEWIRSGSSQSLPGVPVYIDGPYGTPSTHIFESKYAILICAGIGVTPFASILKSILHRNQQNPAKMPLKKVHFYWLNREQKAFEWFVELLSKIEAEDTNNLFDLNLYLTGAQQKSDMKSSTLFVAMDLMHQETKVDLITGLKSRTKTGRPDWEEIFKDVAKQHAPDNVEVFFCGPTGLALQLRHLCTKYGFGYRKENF

[13] = target: T5, wild-type dehydrogenase domain of NOX5 (Cylindrospermum stagnale, UniProt K9WT99); experiment: Microscale thermophoresis binding assay on purified NOX5 dehydrogenase domain
T5 sequence (K9WT99 413-693): T4 sequence (K9WT99 413-693)
Procedure, shortened: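 Microscale thermophoresis with fluorescently labelled wild-type NOX5 dehydrogenase domain (~200 nM). Ligand given as 16 serial dilutions up to 6.4 mM in 50 mM Hepes, 240 mM NaCl, 0.5% glycerol, 250 μM FAD, 0.1% pluronic acid, pH 7.5. Incubated 10 min at 25 °C; recorded at 25 °C, red channel. Kd from binding isotherms, triplicate, standard deviation.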

xanthine oxidase, sequence (P80457 whole entry): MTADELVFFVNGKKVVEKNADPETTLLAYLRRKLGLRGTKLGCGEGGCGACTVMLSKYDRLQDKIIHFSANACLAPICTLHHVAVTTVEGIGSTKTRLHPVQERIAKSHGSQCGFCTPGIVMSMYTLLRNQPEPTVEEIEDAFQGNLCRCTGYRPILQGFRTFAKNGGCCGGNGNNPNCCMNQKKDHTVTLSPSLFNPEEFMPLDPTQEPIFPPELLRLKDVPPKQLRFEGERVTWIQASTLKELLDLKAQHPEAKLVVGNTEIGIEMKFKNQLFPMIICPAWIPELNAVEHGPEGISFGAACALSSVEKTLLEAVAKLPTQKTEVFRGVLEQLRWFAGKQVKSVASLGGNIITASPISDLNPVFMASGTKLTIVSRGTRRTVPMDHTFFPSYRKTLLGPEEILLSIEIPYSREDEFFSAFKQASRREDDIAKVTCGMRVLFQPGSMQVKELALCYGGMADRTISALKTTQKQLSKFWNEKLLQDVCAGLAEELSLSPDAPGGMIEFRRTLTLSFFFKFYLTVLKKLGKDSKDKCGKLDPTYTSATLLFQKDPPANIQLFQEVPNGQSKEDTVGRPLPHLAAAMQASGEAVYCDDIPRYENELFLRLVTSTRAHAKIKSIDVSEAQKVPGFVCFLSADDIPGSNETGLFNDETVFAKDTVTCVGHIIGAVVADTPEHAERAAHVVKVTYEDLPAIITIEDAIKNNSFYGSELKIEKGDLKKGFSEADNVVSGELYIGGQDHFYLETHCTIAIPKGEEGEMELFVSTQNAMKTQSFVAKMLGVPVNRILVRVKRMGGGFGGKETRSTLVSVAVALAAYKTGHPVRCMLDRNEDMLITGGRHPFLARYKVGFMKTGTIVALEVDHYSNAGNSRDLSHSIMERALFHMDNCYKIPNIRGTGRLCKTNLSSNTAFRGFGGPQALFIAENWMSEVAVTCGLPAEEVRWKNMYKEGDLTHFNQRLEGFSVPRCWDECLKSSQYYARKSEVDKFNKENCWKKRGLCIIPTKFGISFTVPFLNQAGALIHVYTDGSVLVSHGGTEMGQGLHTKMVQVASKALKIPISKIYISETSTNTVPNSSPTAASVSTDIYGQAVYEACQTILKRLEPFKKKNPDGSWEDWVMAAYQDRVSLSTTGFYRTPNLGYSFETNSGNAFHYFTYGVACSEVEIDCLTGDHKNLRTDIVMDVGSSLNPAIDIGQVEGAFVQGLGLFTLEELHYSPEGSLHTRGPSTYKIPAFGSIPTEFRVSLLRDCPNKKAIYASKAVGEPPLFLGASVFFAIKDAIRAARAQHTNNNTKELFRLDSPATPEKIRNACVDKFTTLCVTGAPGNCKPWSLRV

Compound | inhibition of the hydrogen peroxide-producing activity of xanthine oxidase [1] | interference with MCLA auto-oxidation [4] | inhibition of NOX4 (in words) [6] | inhibition of NOX5 (in words) [2] | superoxide scavenging [10] | other results
CC1=NN(c2ccccc2)CC1 [3-methyl-1-phenyl-2-pyrazoline] | powerful inhibitions | – | – | – | – | –
CC(C)c1c(C(=O)Nc2ccccc2)c(-c2ccccc2)c(-c2ccc(F)cc2)n1CC[C@@H](O)C[C@@H](O)CC(=O)O [Atorvastatin] | – | – | – | – | – | inhibition at 100 µM ([2]; read-out: inhibition of NOX5): ~50%
CN(C)c1cccc(-c2c3c(=O)n(-c4ccccc4Cl)[nH]c3cc(=O)n2C)c1 [GKT137831] | powerful inhibitions | substantial interference | strong NOX4 inhibitors | – | – | interference on the Amplex Red/peroxidase assay [3]: substantial interference; inhibition of NOX2 with MCLA (in words) [5]: moderately active; inhibition of NOX5 with the MCLA-based protocol (in words) [7]: moderately active
CC1=C(O)C(=O)C=C2C1=CC=C1[C@@]2(C)CC[C@@]2(C)[C@@H]3C[C@](C)(C(=O)O)CC[C@]3(C)CC[C@]12C [celastrol] | powerful inhibitions | interfered with the MCLA auto-oxidation | full | full | – | inhibition of NOX2 (in words) [8]: full; stabilising effect in thermal shift analysis [9]: lack of any stabilising effect
O=c1c2ccccc2[se]n1-c1ccccc1 [ebselen] | powerful inhibitions | substantial interference | full | full | – | interference on the Amplex Red/peroxidase assay [3]: substantial interference; inhibition of NOX2 (in words) [8]: full; stabilising effect in thermal shift analysis [9]: lack of any stabilising effect
OCCN1CCN(CCCN2c3ccccc3Sc3ccc(C(F)(F)F)cc32)CC1 [fluphenazine] | powerful inhibitions | – | – | – | mild scavenging activities | –
C1CCC(C(CC2CCCCN2)C2CCCCC2)CC1 (stereo not shown) [perhexiline] | – | interfered with the MCLA auto-oxidation | – | not against NOX5 | – | inhibition at 100 µM ([8]; read-out: inhibition of NOX2): 40 to 70%; inhibition at 100 µM ([6]; read-out: inhibition of NOX4): 40 to 70%
OCCN1CCN(CCCN2c3ccccc3Sc3ccc(Cl)cc32)CC1 [perphenazine] | powerful inhibitions | – | – | – | mild scavenging activities | –
O=c1[nH]c2ccccc2c2ccccc12 [phenanthridinone, 6(5H)-phenanthridinone] | – | – | – | – | mild scavenging activities | pattern of NOX inhibition (in words) [11]: assay-dependent inhibitory activities
CC1=CC(=O)c2c(O)cccc2C1=O [plumbagin] | – | – | – | – | – | pattern of NOX inhibition (in words) [11]: assay-dependent inhibitory activities
CN(C)CCCN1c2ccccc2Sc2ccccc21 [promazine] | powerful inhibitions | – | – | – | – | –
Cc1ccc(C(=O)Nc2ccc(S(=O)(=O)O)c3cc(S(=O)(=O)O)cc(S(=O)(=O)O)c23)cc1NC(=O)c1cccc(NC(=O)Nc2cccc(C(=O)Nc3cc(C(=O)Nc4ccc(S(=O)(=O)O)c5cc(S(=O)(=O)O)cc(S(=O)(=O)O)c45)ccc3C)c2)c1 [suramin] | – | – | full | full | strong superoxide scavenger | inhibition of NOX2 (in words) [8]: full; Ki [12]: 0.39 ± 0.05 µM; stabilising effect in thermal shift analysis [9]: lack of any stabilising effect; Kd [13]: 52.2 ± 1.1 µM
